Test results reported in paper PMC3443740 (Journal of immunology (Baltimore, Md. : 1950), 2012).

What was measured:
[1] = test system: panel of 121 kinases; experiment: kinase selectivity profiling; assay type: biochemical; settings: panel of 121 kinases in vitro; Ruxolitinib at 0.1 μM
[2] = target: IRAK1 (Homo sapiens, UniProt P51617); experiment: in vitro protein kinase assay, IRAK1; assay type: biochemical; settings: 1 μM Ruxolitinib
[3] = target: MARK3 (Homo sapiens, UniProt P27448); experiment: in vitro protein kinase assay, MARK3; assay type: biochemical; settings: 1 μM Ruxolitinib
[4] = test system: BMDMs; experiment: LPS induced signaling in BMDMs, immunoblotting; assay type: cell-based, mouse; settings: 0.5 μM Ruxolitinib, 100 ng/ml LPS
Method in brief: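 Wild-type mouse BMDMs were pretreated 1 h with 0.5 µM test compound, then stimulated with 100 ng/ml LPS for varying times. Cells were lysed directly in SDS sample buffer and run on 10% polyacrylamide gels, then transferred to nitrocellulose. Blots were probed for total and phospho STAT3 (Y705, S727), phospho-STAT1 Y701, ERK1/2, p38, phospho-JNK, phospho-p105 and IκBα, with HRP secondaries and ECL detection.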

[5] = target: TrkA (Homo sapiens, UniProt P04629); experiment: in vitro protein kinase assay, TrkA; assay type: biochemical; settings: read-out: inhibition of TrkA
[6] = test system: BMDMs; experiment: LPS induced IL-10 mRNA; assay type: cell-based, mouse; settings: 100 ng/ml LPS
Method in brief: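 BMDMs came from wild-type or IFNαβR knockout mice, cultured 7 d with mCSF and used 24 h after replating. They were pretreated 1 h with test compound (0.5 µM or 5 µM), then given 100 ng/ml E. coli O26:B6 LPS over a time course. IL-10 mRNA was measured by Q-PCR (18s-normalised) and secreted IL-10 by multiplex assay. SD from independent cultures of four mice.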

[7] = test system: BMDMs; experiment: LPS induced pro-inflammatory cytokine production in BMDMs; assay type: cell-based, mouse
Method in brief: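 BMDMs came from wild-type, IL-10 knockout or IFNαβR knockout mice and were pretreated 1 h with 0.5 µM test compound. Stimulation was 100 ng/ml LPS over a time course, or LPS ± 100 ng/ml IL-10 for 6 h in IL-10 knockout cells. Secreted TNF-α, IL-6, IL-12p40 and IL-12p70 were measured by Luminex multiplex, and the matching mRNAs (IL-12p35 for p70) by 18s-normalised Q-PCR. Four mice per genotype.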

[8] = test system: BMDMs; experiment: IFNβ induced IL-10 and IL-6 transcription in BMDMs; assay type: cell-based, mouse; settings: 0.5 μM Ruxolitinib, 500 Units/ml IFNβ, wild type BMDMs
Method in brief: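 Wild-type mouse BMDMs were grown 7 d from bone marrow in DMEM with 10% heat-inactivated FBS and 5 ng/ml mCSF, then replated and used 24 h later. Cells were pretreated 1 h with 0.5 µM test compound, then given 500 U/ml IFN-β for varying times. IL-10 or IL-6 mRNA was measured by SYBR green Q-PCR, normalised to 18s against unstimulated wild-type controls. Four mice, independent cultures.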

[9] = test system: DBA/1J mice; settings: IP LPS, 5mg/kg Tofacitinib, ref [50]; cited from earlier work
[10] = test system: phospho-Y701 STAT1; settings: BMDMs, 500 Units/ml IFNβ 30 min
[11] = test system: phospho Tyr705 STAT3; settings: BMDMs, 100 ng/ml IL-10 30 min
[12] = 0.5 μM Ruxolitinib, wild type BMDMs
[13] = 0.5 μM Ruxolitinib, 100 ng/ml LPS
[14] = 0.5 μM Ruxolitinib, 100 ng/ml LPS 6 h

Sequence of MARK3 (P27448 whole entry, species assumed): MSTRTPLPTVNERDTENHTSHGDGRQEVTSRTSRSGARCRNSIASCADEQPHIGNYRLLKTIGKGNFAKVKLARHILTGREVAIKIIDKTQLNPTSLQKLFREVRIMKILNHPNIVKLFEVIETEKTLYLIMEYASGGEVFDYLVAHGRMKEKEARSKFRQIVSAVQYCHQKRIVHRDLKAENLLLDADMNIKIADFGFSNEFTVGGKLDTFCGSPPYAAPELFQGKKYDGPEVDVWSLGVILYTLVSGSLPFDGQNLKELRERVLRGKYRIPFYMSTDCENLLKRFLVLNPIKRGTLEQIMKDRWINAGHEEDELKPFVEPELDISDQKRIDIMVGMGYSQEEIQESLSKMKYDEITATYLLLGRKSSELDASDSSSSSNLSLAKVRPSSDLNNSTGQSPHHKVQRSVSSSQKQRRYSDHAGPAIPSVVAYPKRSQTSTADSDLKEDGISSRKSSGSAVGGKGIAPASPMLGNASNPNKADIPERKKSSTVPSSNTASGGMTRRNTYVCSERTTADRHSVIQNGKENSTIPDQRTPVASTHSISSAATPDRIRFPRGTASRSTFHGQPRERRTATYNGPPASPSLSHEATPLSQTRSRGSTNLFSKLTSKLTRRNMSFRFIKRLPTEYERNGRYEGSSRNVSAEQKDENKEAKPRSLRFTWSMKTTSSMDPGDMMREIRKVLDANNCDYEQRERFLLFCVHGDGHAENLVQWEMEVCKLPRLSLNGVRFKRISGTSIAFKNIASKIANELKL
Sequence of TrkA (P04629 33-796, species assumed): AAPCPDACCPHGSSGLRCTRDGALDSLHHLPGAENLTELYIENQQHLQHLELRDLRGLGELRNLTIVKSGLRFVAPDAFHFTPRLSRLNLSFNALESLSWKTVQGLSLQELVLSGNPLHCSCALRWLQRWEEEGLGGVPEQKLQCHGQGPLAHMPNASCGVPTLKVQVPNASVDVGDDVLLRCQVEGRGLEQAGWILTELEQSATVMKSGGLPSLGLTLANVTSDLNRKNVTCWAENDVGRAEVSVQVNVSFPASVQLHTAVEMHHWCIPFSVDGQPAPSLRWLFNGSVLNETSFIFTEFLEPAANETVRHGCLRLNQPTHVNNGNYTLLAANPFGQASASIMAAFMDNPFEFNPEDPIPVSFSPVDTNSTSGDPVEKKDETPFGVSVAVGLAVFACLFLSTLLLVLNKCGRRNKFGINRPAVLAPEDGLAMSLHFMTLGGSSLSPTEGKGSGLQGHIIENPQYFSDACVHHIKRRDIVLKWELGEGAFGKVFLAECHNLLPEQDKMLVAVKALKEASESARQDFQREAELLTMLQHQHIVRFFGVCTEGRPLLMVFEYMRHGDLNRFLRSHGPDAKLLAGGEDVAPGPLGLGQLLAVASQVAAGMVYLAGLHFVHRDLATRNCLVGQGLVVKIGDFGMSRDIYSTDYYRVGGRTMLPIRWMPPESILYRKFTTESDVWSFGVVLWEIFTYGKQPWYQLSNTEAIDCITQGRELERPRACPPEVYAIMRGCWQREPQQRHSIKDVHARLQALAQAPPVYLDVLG
Sequence of IRAK1 (P51617 whole entry, species assumed): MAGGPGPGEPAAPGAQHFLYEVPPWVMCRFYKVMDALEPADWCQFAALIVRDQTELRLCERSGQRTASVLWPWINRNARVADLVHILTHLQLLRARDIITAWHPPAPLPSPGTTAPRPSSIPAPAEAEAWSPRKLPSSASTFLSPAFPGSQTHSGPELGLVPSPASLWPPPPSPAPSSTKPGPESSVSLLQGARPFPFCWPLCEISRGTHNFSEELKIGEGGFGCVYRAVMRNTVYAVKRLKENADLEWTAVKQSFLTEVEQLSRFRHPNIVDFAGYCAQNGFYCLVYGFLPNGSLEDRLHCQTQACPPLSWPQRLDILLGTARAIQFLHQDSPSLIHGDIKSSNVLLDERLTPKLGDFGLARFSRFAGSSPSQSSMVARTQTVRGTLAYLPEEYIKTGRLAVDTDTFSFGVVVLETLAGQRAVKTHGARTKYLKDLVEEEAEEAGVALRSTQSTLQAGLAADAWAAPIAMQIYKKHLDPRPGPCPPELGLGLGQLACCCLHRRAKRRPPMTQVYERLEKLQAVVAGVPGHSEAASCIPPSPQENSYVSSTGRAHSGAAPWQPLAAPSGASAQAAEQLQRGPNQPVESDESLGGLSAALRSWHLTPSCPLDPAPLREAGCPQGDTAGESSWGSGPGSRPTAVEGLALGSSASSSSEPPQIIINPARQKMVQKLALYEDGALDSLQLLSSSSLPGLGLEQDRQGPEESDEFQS

For `N#C/C(=C/c1ccc(O)c(O)c1)C(=O)NCc1ccccc1` [AG-490], the “selectivity in kinase panel” value [1] was “could also block several Ser/Thr kinases”.
In the case of `N#CC[C@H](C1CCCC1)n1cc(-c2ncnc3[nH]ccc23)cn1` [Ruxolitinib], the “activity against IRAK1” value [2] is reported as “weak activity”, the “activity against MARK3” value [3] is reported as “weak activity” and the “LPS induced STAT1 Y701 phosphorylation” value [4] is reported as “blocked”. For the same compound, the “TLR4 induced activation of the ERK1/2, p38 or JNK MAPK cascades” value [4] was “did not affect”, the “activation of the NFκB pathway (IκBα degradation, p105 and IκBα phosphorylation)” value [4] was “no major affects” and the “phosphorylation of STAT3 on S727” value [4] was “not blocked”. The “phosphorylation of STAT3 on Y705 in response to LPS” value [4] was “completely blocked”, the inhibition at 0.1 µM [5] was > 50% and the “IL-10 levels secreted from IFNαβR knockout macrophages” value ([6]; 0.5 μM Ruxolitinib) was “did not affect”. For the same compound, the “IL-10 secreted into the media at later time points (8 to 24 h)” value [6, 12] was “decrease”, the “IL-10 secretion at 4 h” value [6, 12] was “unaffected” and the “initial transcription of IL-10” value [6, 12] was “did not affect”. The “transcription of IL-10 at later time points” value [6, 12] was “reduce”, the “IL-6 production from IFNαβR knockout macrophages” value [7, 13] was “increased” and the “IL-6 production from wild type cells” value [7, 13] was “increased”. For the same compound, the “TNFα production in IL-10 knockout cells” value [7, 13] was “little effect”, the “peak amount of LPS-induced IL-12 mRNA in IL-10 knockout cells” value [7, 13] was “decreased” and the “secreted levels of IL-6 in wild type and IL-10 knockout cells” value [7, 13] was “intermediate between the wild type and IL-10 knockout cells”. The “production of IL-6 by LPS in IL-10 knockout BMDMs” value [7, 14] was “moderately decreased”, the “production of TNFα by LPS in IL-10 knockout BMDMs (decrease)” value [7, 14] was “to a lesser extent” and the “TNFα mRNA and secreted protein levels in wild type cells” value ([7]; 0.5 μM Ruxolitinib, 100 ng/ml LPS, to similar values as IL-10 knockout BMDMs) was “increased”. The “inhibitory effects of IL-10 on TNFα and IL-6 production” value ([7]; IL-10 knockout BMDMs, 0.5 μM Ruxolitinib, LPS and 100 ng/ml IL-10 6 h) was “blocked”, the “IFNβ induced IL-10 transcription” value [8] was “greatly reduced” and the “IFNβ stimulated IL-6 transcription” value [8] was “inhibited”.
For `C[C@@H]1CCN(C(=O)CC#N)C[C@@H]1N(C)c1ncnc2[nH]ccc12` [Tofacitinib], the “plasma IL-10 levels” value [9] is listed as “increased”, the “plasma levels of TNF, IL-6 and IL-12” value [9] is listed as “reduced” and the “IL-10 mRNA at later time points” value ([6]; 5 μM Tofacitinib) is listed as “inhibited”. For the same compound, the “IL-10 secretion at 8 and 16h after LPS stimulation” value ([6]; 5 μM Tofacitinib) was “decreased”, the “initial phase of IL-10 transcription” value ([6]; 5 μM Tofacitinib) was “did not affect” and the “IL-6 secretion following 24h of LPS stimulation” value ([7]; Tofacitinib) was “increased”. The “TNF and IL-12 production in response to a prolonged stimulation with LPS” value ([7]; Tofacitinib at a concentration able to inhibit STAT3 phosphorylation) was “increased”, the “IFNβ stimulated STAT1 phosphorylation” value [10] was “able to block” and the “IL-10 stimulated STAT3 phosphorylation” value [11] was “able to block”.
